The record followed here is the M2OR odorant receptor database.

Holding throughout (details): stereoisomer not certain
For one experiment, the target named is T1, OR1L3 (Homo sapiens) (UniProt Q8NH93).
T1 sequence (whole entry): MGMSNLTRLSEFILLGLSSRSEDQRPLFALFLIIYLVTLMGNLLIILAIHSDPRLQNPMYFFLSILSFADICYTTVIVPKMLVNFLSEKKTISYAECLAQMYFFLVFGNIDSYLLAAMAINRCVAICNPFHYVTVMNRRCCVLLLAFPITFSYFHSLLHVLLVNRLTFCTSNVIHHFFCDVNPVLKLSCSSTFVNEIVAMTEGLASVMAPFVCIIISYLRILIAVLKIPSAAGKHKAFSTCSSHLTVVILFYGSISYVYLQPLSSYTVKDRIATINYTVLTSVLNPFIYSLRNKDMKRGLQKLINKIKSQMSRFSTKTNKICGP
An outline of the steps: (§1)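 Values were gathered from published papers (main text and supplementary material), with extra details requested from the original authors when needed, and checked for typos and inconsistencies. Each receptor–molecule pair is called responsive (active) if the original authors judged the measured signal statistically different from baseline, and non-responsive (inactive) otherwise. Assay methods varied by source, often transient mammalian cell-line luciferase assays. Recorded details include cell line, G-protein, co-transfected protein and tags.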

In another experiment the target is T2, OR1L4 (Homo sapiens) (UniProt Q8NGR5).
T2 sequence (whole entry): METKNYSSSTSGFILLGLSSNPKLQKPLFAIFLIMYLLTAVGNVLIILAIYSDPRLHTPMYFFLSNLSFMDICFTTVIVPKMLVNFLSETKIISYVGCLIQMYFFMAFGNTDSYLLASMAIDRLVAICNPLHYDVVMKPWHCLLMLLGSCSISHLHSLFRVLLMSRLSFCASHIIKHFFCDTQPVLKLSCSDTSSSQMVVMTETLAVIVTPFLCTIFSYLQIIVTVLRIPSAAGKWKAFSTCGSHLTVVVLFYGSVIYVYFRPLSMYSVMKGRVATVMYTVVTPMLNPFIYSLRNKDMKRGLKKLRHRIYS
An outline of the steps:
as §1

A further experiment relates to T3, OR1L4.
T3 sequence (whole entry): T2 sequence (whole entry) with G234R
An outline of the steps:
as §1

The target of a further experiment is T4, OR1L6 (Homo sapiens) (UniProt Q8NGR2).
T4 sequence (whole entry): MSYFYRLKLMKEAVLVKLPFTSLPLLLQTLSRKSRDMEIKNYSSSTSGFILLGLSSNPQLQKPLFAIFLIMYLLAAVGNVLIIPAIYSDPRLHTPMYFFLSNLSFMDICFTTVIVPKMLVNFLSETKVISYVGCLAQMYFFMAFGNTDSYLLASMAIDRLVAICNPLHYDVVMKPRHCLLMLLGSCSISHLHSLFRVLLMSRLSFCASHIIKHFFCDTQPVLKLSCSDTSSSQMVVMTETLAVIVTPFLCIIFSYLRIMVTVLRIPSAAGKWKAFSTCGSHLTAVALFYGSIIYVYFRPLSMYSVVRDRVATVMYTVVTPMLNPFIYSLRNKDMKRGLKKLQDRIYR
An outline of the steps:
as §1

For the next experiment, the target named is T5, OR1L8 (Homo sapiens) (UniProt Q8NGR8).
T5 sequence (whole entry): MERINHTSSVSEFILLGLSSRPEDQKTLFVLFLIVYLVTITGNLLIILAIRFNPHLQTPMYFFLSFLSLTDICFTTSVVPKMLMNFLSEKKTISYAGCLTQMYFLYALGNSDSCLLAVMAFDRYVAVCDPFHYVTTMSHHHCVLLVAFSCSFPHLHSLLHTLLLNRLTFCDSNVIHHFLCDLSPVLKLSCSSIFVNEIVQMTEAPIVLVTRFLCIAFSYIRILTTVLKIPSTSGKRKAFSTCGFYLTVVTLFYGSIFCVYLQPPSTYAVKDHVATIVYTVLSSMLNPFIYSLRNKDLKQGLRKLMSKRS
An outline of the steps: as §1

In the next experiment the test system is T6, OR1L8 T27P R211P.
T6 sequence (whole entry): T5 sequence (whole entry) with T27P, R211P
In outline:
as §1

The next experiment addresses T7, OR1M1 (Homo sapiens) (UniProt Q8NGA1).
T7 sequence (whole entry): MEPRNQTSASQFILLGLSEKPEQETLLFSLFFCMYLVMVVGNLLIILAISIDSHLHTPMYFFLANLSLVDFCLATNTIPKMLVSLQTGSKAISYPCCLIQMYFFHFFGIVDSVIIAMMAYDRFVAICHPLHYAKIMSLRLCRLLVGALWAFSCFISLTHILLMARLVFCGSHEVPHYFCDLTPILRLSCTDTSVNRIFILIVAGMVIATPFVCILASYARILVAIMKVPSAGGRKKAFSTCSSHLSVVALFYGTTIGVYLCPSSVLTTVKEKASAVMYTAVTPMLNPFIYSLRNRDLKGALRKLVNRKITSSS
An outline of the steps: as §1

A further experiment concerns the target T8, OR1N1 (Homo sapiens) (UniProt Q8NGS0).
T8 sequence (whole entry): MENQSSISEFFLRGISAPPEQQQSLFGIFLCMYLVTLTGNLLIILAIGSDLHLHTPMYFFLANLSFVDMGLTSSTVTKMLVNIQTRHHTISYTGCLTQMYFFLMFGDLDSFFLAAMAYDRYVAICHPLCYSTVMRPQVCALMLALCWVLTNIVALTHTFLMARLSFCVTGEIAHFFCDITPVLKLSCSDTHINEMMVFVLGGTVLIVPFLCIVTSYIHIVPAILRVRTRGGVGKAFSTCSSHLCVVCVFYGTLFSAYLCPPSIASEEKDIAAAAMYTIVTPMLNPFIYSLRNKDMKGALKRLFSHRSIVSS
An outline of the steps:
as §1

The subject of the next experiment is T9, OR1N2 W37R.
T9 sequence (whole entry): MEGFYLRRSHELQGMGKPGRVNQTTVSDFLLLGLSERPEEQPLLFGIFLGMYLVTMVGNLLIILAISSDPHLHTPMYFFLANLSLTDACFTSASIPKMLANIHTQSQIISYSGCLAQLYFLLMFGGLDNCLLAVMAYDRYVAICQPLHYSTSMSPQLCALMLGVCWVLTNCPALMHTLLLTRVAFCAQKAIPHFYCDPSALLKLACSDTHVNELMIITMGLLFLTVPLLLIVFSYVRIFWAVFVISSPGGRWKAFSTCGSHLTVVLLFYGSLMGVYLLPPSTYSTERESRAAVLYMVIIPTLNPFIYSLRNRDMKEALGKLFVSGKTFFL
In outline:
as §1

Another experiment concerns T10, OR1N2.
T10 sequence (whole entry): T9 sequence (whole entry) with R37W
An outline of the steps:
as §1

The next experiment deals with T11, OR1Q1 (Homo sapiens) (UniProt Q15612).
T11 sequence (whole entry): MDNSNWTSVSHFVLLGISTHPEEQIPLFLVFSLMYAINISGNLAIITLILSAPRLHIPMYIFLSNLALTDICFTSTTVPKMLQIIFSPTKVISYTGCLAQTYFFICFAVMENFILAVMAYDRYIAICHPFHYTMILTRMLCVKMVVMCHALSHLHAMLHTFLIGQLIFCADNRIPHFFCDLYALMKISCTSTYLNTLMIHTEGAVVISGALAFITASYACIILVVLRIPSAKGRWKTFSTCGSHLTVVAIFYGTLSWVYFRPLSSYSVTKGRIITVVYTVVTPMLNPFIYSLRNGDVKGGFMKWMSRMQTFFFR
An outline of the steps: as §1

A further experiment concerns T12, OR1Q1.
T12 sequence (whole entry): T11 sequence (whole entry) with Q24R, I163M
In outline: as §1

The target in a further experiment is T13, OR1S1 (Homo sapiens) (UniProt Q8NH92).
T13 sequence (whole entry): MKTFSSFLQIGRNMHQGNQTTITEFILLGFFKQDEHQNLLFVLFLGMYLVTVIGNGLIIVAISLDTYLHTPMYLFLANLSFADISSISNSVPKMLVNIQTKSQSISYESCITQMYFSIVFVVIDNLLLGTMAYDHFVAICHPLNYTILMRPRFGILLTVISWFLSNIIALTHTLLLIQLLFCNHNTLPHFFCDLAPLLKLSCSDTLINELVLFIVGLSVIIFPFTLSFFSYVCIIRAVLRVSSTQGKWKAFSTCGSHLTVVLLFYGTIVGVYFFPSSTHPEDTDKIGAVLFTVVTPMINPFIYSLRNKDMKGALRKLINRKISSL
In outline:
as §1

In another experiment the target is T14, OR1S2 (Homo sapiens) (UniProt Q8NGQ3).
T14 sequence (whole entry): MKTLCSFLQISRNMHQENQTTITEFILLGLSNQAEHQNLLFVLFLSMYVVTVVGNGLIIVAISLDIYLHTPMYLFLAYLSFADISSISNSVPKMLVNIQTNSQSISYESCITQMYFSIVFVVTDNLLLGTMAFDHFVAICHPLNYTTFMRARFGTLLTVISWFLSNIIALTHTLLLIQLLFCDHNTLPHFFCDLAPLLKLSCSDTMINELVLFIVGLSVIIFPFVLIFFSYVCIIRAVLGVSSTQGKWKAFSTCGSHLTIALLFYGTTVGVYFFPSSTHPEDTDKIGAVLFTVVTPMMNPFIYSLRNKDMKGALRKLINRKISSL
An outline of the steps: as §1

Another experiment deals with T15, OR1S2 E17G.
T15 sequence (whole entry): T14 sequence (whole entry) with E17G
An outline of the steps:
as §1

Another experiment concerns T16, OR1S2 V225T G240R.
T16 sequence (whole entry): T14 sequence (whole entry) with V225T, G240R
An outline of the steps: as §1

For a further experiment, the target named is T17, OR2A1 (Homo sapiens) (UniProt Q8NGT9).
T17 sequence (whole entry): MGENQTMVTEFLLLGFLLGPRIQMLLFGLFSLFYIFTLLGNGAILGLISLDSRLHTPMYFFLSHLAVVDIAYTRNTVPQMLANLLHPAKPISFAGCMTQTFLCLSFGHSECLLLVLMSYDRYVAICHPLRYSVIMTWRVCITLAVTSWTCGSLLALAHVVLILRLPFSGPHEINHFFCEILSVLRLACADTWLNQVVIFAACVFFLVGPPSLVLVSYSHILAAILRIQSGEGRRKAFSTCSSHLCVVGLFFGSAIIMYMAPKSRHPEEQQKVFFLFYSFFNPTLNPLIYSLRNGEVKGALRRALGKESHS
In outline: as §1

A further experiment concerns T18, OR2A1 S168C.
T18 sequence (whole entry): T17 sequence (whole entry) with S168C
An outline of the steps:
as §1

Another experiment addresses OR1P1 (Homo sapiens) (UniProt Q8NH06). In outline: as §1

Changes are numbered by the printed parent chain.

Chain of OR1P1 (Homo sapiens) (Q8NH06 whole entry K185A): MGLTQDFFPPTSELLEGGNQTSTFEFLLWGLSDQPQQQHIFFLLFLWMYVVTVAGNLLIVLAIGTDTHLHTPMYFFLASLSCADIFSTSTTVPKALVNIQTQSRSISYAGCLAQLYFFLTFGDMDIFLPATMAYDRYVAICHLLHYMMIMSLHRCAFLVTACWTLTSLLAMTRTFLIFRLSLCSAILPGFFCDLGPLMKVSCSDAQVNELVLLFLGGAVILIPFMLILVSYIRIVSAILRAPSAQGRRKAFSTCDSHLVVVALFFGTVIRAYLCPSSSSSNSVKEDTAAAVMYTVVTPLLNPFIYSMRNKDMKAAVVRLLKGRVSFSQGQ

Take `CCCCCCC=CCCC=O`: the “odorant receptor agonist call” value with OR1L3 (Homo sapiens), in the experiment with OR1L4 (Homo sapiens), in the experiment with OR1L4, with OR1L6 (Homo sapiens), with OR1L8 (Homo sapiens) and in the experiment on OR1L8 T27P R211P was “inactive” throughout. For the same molecule, the “odorant receptor agonist call” value in the experiment with OR1M1 (Homo sapiens), with OR1N1 (Homo sapiens), in the experiment on OR1N2 W37R, with OR1N2, with OR1Q1 (Homo sapiens) and in the experiment on OR1Q1 was “inactive” throughout. Further, the “odorant receptor agonist call” value with OR1S1 (Homo sapiens), with OR1S2 (Homo sapiens), in the experiment with OR1S2 E17G, in the experiment with OR1S2 V225T G240R, with OR2A1 (Homo sapiens) and in the experiment with OR2A1 S168C was “inactive” each time.

`CC(=O)C=CC1=C(C)CCCC1(C)C`: in the experiment with OR1L3 (Homo sapiens), the “odorant receptor agonist call” value is “inactive”.

As to `CCOC(=O)CC1(C)OCCO1`, the “odorant receptor agonist call” value with OR1L3 (Homo sapiens) is “inactive”.

On to `CCCC(C)C(=O)OCC` (configuration not stated), for which the “odorant receptor agonist call” value with OR1L3 (Homo sapiens) is “inactive”.

Regarding `CCCCCC1COCCC1OC(C)=O` (configuration not stated), in the experiment with OR1L3 (Homo sapiens), the “odorant receptor agonist call” value was “inactive”.

With `CC(C)(C)C1CCCCC1OCCCCO` (configuration not stated), in the experiment with OR1L3 (Homo sapiens), the “odorant receptor agonist call” value was “inactive”.

For `Cc1ccc(C(C)C)cc1O`, the “odorant receptor agonist call” value with OR1L3 (Homo sapiens) is “inactive”.

With `CC(CC=O)c1ccc(C(C)(C)C)cc1` (configuration not stated), the “odorant receptor agonist call” value with OR1L3 (Homo sapiens) is “inactive”.

Consider `CCCCCCCCC(OC(C)=O)OC(C)=O`, for which the “odorant receptor agonist call” value with OR1L3 (Homo sapiens) is “inactive”.

For `CCCCCC1C(=O)CCC1CC(=O)OC` (configuration not stated), the “odorant receptor agonist call” value with OR1L3 (Homo sapiens) was “inactive”.

As for `CC(C)=CCCC(C)CC=O` (configuration not stated), the “odorant receptor agonist call” value in the experiment with OR1L3 (Homo sapiens) is “inactive”.

As to `C=CC(C)(O)CCC=C(C)CCC=C(C)C` (configuration not stated), the “odorant receptor agonist call” value with OR1L3 (Homo sapiens) was “inactive”.

Take `CCc1ccc(CC(C)(C)C=O)cc1`: the “odorant receptor agonist call” value with OR1L3 (Homo sapiens) is “inactive”.

Regarding `CC1CCCCCCCCCCCCC(=O)C1` (configuration not stated), the “odorant receptor agonist call” value with OR1P1 (Homo sapiens) is “inactive”.

Consider `CC(=O)c1c(C)c([N+](=O)[O-])c(C(C)(C)C)c([N+](=O)[O-])c1C`, for which the “odorant receptor agonist call” value with OR1P1 (Homo sapiens) was “inactive”.
